Laboratory results taken from ChEMBL document CHEMBL1153575, “Synthesis and in vitro anticancer activity of 2,4-azolidinedione-acetic acids derivatives” (2009).

What was measured:
Format in all cases: functional
NCI-H460 = experiment: Cytotoxicity against human NCI-H460 cells assessed as cell growth at 100 uM after 48 hrs by sulforhodamine B assay; details: NCI-H460, 48 h, read-out: Activity
Outline: (§1)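 Primary one-dose screen on a three-line panel (MCF7 breast, NCI-H460 lung, SF-268 CNS) at 10^-4 M. Cells were preincubated 24–48 h before a single addition of the agent, followed by 48 h incubation. Endpoint was SRB protein staining, reported as percent growth versus untreated controls.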

NCI-H23 = experiment: Growth inhibition of human NCI-H23 cells after 48 hrs by sulforhodamine B assay; details: NCI-H23, 48 h; for TGI: read-out: pTGI (converted)
Outline: (§2)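 Five-concentration assay in about 60 human tumour lines, using 10-fold dilutions from 10^-4 to 10^-8 M with 48 h continuous exposure and an SRB protein endpoint. Percent growth at each level comes from time-zero, untreated-control and treated absorbances. GI50 is 50% lower net protein increase than control. Values beyond the tested range are given as greater or less than the extreme concentration.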

A498 = experiment: Growth inhibition of human A498 cells after 48 hrs by sulforhodamine B assay; details: A498, 48 h; outline: as §2
MCF7 [1] = experiment: Cytotoxicity against human MCF7 cells assessed as cell growth at 100 uM after 48 hrs by sulforhodamine B assay; details: MCF7, 48 h, read-out: Activity; outline: as §1
SR = experiment: Growth inhibition of human SR cells after 48 hrs by sulforhodamine B assay; details: for TGI: read-out: pTGI (converted); outline: as §2
[2] = Growth inhibition of human Hs 578T cells after 48 hrs by sulforhodamine B assay; details: for CC50: read-out: pLC50 (the source's name) (converted); for TGI: read-out: pTGI (converted); outline: as §2
SF-268 [3] = experiment: Cytotoxicity against human SF268 cells assessed as cell growth at 100 uM after 48 hrs by sulforhodamine B assay; details: SF-268, 48 h, read-out: Activity; outline: as §1
MDA-MB-231 = experiment: Growth inhibition of human MDA-MB-231 cells after 48 hrs by sulforhodamine B assay; details: MDA-MB-231, 48 h; for TGI: read-out: pTGI (converted); outline: as §2
CCRF-CEM = experiment: Growth inhibition of human CCRF-CEM cells after 48 hrs by sulforhodamine B assay; details: for TGI: read-out: pTGI (converted); outline: as §2
[4] = Growth inhibition of human 786-O cells after 48 hrs by sulforhodamine B assay; details: 786-0, 48 h; outline: as §2
SNB-75 = experiment: Growth inhibition of human SNB75 cells after 48 hrs by sulforhodamine B assay; details: SNB-75, 48 h; outline: as §2
U-251 = experiment: Growth inhibition of human U251 cells after 48 hrs by sulforhodamine B assay; details: U-251, 48 h; for TGI: read-out: pTGI (converted); outline: as §2
SF-295 = experiment: Growth inhibition of human SF295 cells after 48 hrs by sulforhodamine B assay; details: SF-295, 48 h; outline: as §2
HOP-92 = experiment: Growth inhibition of human HOP92 cells after 48 hrs by sulforhodamine B assay; details: HOP-92, 48 h; for TGI: read-out: pTGI (converted); outline: as §2
SK-OV-3 = experiment: Growth inhibition of human SKOV3 cells after 48 hrs by sulforhodamine B assay; details: SK-OV-3, 48 h; for TGI: read-out: pTGI (converted); outline: as §2
NCI-H226 = experiment: Growth inhibition of human NCI-H226 cells after 48 hrs by sulforhodamine B assay; details: NCI-H226, 48 h; for CC50: read-out: pLC50 (the source's name) (converted); for TGI: read-out: pTGI (converted); outline: as §2
MCF7 [5] = experiment: Growth inhibition of human MCF7 cells after 48 hrs by sulforhodamine B assay; details: MCF7, 48 h; outline: as §2
OVCAR-3 = experiment: Growth inhibition of human OVCAR-3 cells after 48 hrs by sulforhodamine B assay; details: OVCAR-3, 48 h; outline: as §2
HCT-116 = experiment: Growth inhibition of human HCT116 cells after 48 hrs by sulforhodamine B assay; details: HCT-116, 48 h; outline: as §2
OVCAR-4 = experiment: Growth inhibition of human OVCAR4 cells after 48 hrs by sulforhodamine B assay; details: OVCAR-4, 48 h; outline: as §2
SNB- = experiment: Growth inhibition of human SNB cells after 48 hrs by sulforhodamine B assay; outline: as §2
HOP-62 = experiment: Growth inhibition of human HOP62 cells after 48 hrs by sulforhodamine B assay; details: HOP-62, 48 h; outline: as §2
SF-268 [6] = experiment: Growth inhibition of human SF268 cells after 48 hrs by sulforhodamine B assay; details: SF-268, 48 h; outline: as §2
TK-10 = experiment: Growth inhibition of human TK10 cells after 48 hrs by sulforhodamine B assay; details: TK-10, 48 h; outline: as §2
LOX IMVI = experiment: Growth inhibition of human LOXIMVI cells after 48 hrs by sulforhodamine B assay; outline: as §2
RPMI-8226 = experiment: Growth inhibition of human RPMI8226 cells after 48 hrs by sulforhodamine B assay; details: RPMI-8226, 48 h; outline: as §2
PC-3 = experiment: Growth inhibition of human PC3 cells after 48 hrs by sulforhodamine B assay; details: PC-3, 48 h; outline: as §2
SN12C = experiment: Growth inhibition of human SN12C cells after 48 hrs by sulforhodamine B assay; outline: as §2
SF-539 = experiment: Growth inhibition of human SF539 cells after 48 hrs by sulforhodamine B assay; details: SF-539, 48 h; outline: as §2
HL-60(TB) = experiment: Growth inhibition of human HL-60(TB) cells after 48 hrs by sulforhodamine B assay; details: HL-60, 48 h
Outline: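 Cells inoculated and preincubated 24–48 h in microtiter plates, then exposed continuously for 48 h to five 10-fold dilutions from 10^-4 to 10^-8 M. End point by sulforhodamine B protein staining, read spectrophotometrically against untreated controls and time-zero absorbance. Percent growth computed per concentration; GI50 taken where [(Ti−Tz)/(C−Tz)]×100 = 50, expressed as log molar value.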

MOLT-4 = experiment: Growth inhibition of human MOLT4 cells after 48 hrs by sulforhodamine B assay; details: MOLT-4, 48 h; outline: as §2
[7] = read-out: pLC50 (the source's name) (converted)

O=C(CN1C(=O)N/C(=C\C=C\c2ccccc2)C1=O)Nc1ccc(Cl)cc1
growth at 100 µM (NCI-H460): 17% | GI50 (NCI-H23): 31.6 µM | LC50 (NCI-H23): > 100 µM | TGI (NCI-H23): > 100 µM | GI50 (A498): 17.8 µM | CC50 (A498; [7]): 77.6 µM | TGI (A498; read-out: pTGI (converted)): 37.2 µM | growth at 100 µM (MCF7 [1]): 7% | GI50 (SR): 33.9 µM | LC50 (SR): > 100 µM | TGI (SR): > 100 µM | GI50 [2]: 21.9 µM | CC50 [2]: > 100 µM | TGI [2]: 52.5 µM | growth at 100 µM (SF-268 [3]): 39% | GI50 (MDA-MB-231): 26.3 µM | LC50 (MDA-MB-231): > 100 µM | TGI (MDA-MB-231): > 100 µM

COc1ccc(/C=C2/NC(=O)N(CC(=O)Nc3cc(C(F)(F)F)ccc3Cl)C2=O)cc1
GI50 (CCRF-CEM): 21.9 µM | LC50 (CCRF-CEM): > 100 µM | TGI (CCRF-CEM): > 100 µM | GI50 [4]: 21.9 µM | CC50 [4, 7]: > 100 µM | TGI ([4]; read-out: pTGI (converted)): > 100 µM | GI50 (SNB-75): 2.69 µM | CC50 (SNB-75; [7]): > 100 µM | TGI (SNB-75; read-out: pTGI (converted)): 16.6 µM | GI50 (SR): 7.24 µM | LC50 (SR): 49 µM | TGI (SR): 20 µM | GI50 (U-251): 9.33 µM | LC50 (U-251): > 100 µM | TGI (U-251): 63.1 µM | GI50 (SF-295): 30.9 µM | CC50 (SF-295; [7]): > 100 µM | TGI (SF-295; read-out: pTGI): > 100 µM | GI50 (HOP-92): 6.03 µM | LC50 (HOP-92): 69.2 µM | TGI (HOP-92): 24 µM | GI50 [2]: 18.6 µM | CC50 [2]: > 100 µM | TGI [2]: 91.2 µM | GI50 (SK-OV-3): 19.5 µM | LC50 (SK-OV-3): > 100 µM | TGI (SK-OV-3): 81.3 µM | GI50 (NCI-H226): 26.3 µM | CC50 (NCI-H226): > 100 µM | TGI (NCI-H226): > 100 µM | GI50 (MDA-MB-231): 15.8 µM | LC50 (MDA-MB-231): > 100 µM | TGI (MDA-MB-231): > 100 µM

COc1ccc(/C=C2/NC(=O)N(CC(=O)Nc3cccc(C(F)(F)F)c3)C2=O)cc1
GI50 (MCF7 [5]): 2.82 µM | CC50 (MCF7 [5]; [7]): > 100 µM | TGI (MCF7 [5]; read-out: pTGI): > 100 µM | growth at 100 µM (NCI-H460): 44% | GI50 (NCI-H23): 26.3 µM | LC50 (NCI-H23): > 100 µM | TGI (NCI-H23): 89.1 µM | growth at 100 µM (MCF7 [1]): 64% | GI50 (U-251): 25.7 µM | LC50 (U-251): > 100 µM | TGI (U-251): 69.2 µM | GI50 (OVCAR-3): 30.9 µM | CC50 (OVCAR-3; [7]): > 100 µM | TGI (OVCAR-3; read-out: pTGI (converted)): 95.5 µM | GI50 (HCT-116): 30.2 µM | LC50 (HCT-116): > 100 µM | TGI (HCT-116; read-out: pTGI (converted)): > 100 µM | growth at 100 µM (SF-268 [3]): 65% | GI50 (MDA-MB-231): 23.4 µM | LC50 (MDA-MB-231): > 100 µM | TGI (MDA-MB-231): 58.9 µM

O=C(CN1C(=O)N/C(=C\c2ccc(Cl)cc2)C1=O)Nc1ccc(Cl)cc1
GI50 (OVCAR-4): 13.2 µM | CC50 (OVCAR-4; [7]): > 100 µM | TGI (OVCAR-4; read-out: pTGI (converted)): 64.6 µM | GI50 (CCRF-CEM): 14.8 µM | LC50 (CCRF-CEM): 67.6 µM | TGI (CCRF-CEM): 31.6 µM | GI50 (SNB-): 13.2 µM | CC50 (SNB-; [7]): > 100 µM | TGI (SNB-; read-out: pTGI (converted)): 36.3 µM | GI50 (HOP-62): 15.1 µM | LC50 (HOP-62): > 100 µM | TGI (HOP-62; read-out: pTGI (converted)): 43.7 µM | GI50 (SF-268 [6]): 10.5 µM | CC50 (SF-268 [6]; [7]): 85.1 µM | TGI (SF-268 [6]; read-out: pTGI (converted)): 29.5 µM | GI50 (TK-10): 17 µM | CC50 (TK-10; [7]): > 100 µM | TGI (TK-10; read-out: pTGI (converted)): 42.7 µM | GI50 (LOX IMVI): 15.5 µM | CC50 (LOX IMVI; [7]): 66.1 µM | TGI (LOX IMVI; read-out: pTGI (converted)): 32.4 µM | GI50 (SR): 7.08 µM | LC50 (SR): > 100 µM | TGI (SR): 67.6 µM | GI50 (U-251): 14.8 µM | LC50 (U-251): 60.3 µM | TGI (U-251): 29.5 µM | GI50 (RPMI-8226): 20.9 µM | LC50 (RPMI-8226): > 100 µM | TGI (RPMI-8226; read-out: pTGI (converted)): 67.6 µM | GI50 (HOP-92): 17.4 µM | LC50 (HOP-92): > 100 µM | TGI (HOP-92): 50.1 µM | GI50 (PC-3): 18.6 µM | CC50 (PC-3; [7]): > 100 µM | TGI (PC-3; read-out: pTGI (converted)): 46.8 µM | GI50 (SN12C): 17 µM | LC50 (SN12C): > 100 µM | TGI (SN12C; read-out: pTGI (converted)): 47.9 µM | GI50 [2]: 10.7 µM | CC50 [2]: > 100 µM | TGI [2]: 38 µM | GI50 (SF-539): 16.6 µM | CC50 (SF-539; [7]): 89.1 µM | TGI (SF-539; read-out: pTGI (converted)): 38.9 µM | GI50 (SK-OV-3): 19.5 µM | LC50 (SK-OV-3): > 100 µM | TGI (SK-OV-3): 51.3 µM | GI50 (NCI-H226): 15.8 µM | CC50 (NCI-H226): > 100 µM | TGI (NCI-H226): 44.7 µM | GI50 (HL-60(TB)): 19.5 µM | CC50 (HL-60(TB); [7]): > 100 µM | TGI (HL-60(TB); read-out: pTGI (converted)): 46.8 µM | GI50 (MDA-MB-231): 16.2 µM | LC50 (MDA-MB-231): > 100 µM | TGI (MDA-MB-231): 42.7 µM | GI50 (MOLT-4): 11 µM | CC50 (MOLT-4; [7]): 72.4 µM | TGI (MOLT-4; read-out: pTGI (converted)): 28.2 µM
